Measurements gathered from unrelated publications.
Lines come from different studies, so protocols differ.
Target: Serine/threonine-protein kinase MRCK beta (CDC42BPB, Homo sapiens, UniProt Q9Y5S2)

CCCCNc1ncc2c(-c3ccc(F)cc3)nn(C[C@H]3CC[C@H](N)CC3)c2n1 — inhibition (target engagement in cells, inhibitor, chemoproteomics; 20 mM): 3.6%
CCCOc1ccc(OC)c(F)c1C(=O)c1ccc(C(=O)N[C@@H]2CNC[C@H]2NC(=O)c2ccc3[nH]ncc3c2)cc1 — remaining activity (enzyme activity, inhibitor; 0.1 µM): 34%
N#CCCc1ccc2c(c1)-c1[nH]c3ccc([N+](=O)[O-])cc3c1CC(=O)N2 — remaining signal (cell-free assay; 0.5 µM): 54.1%
O=C(NC[C@@H]1[C@H]2CN(C(=O)OCc3cc(C(F)(F)F)cc(C(F)(F)F)c3)C[C@@H]12)c1ccc2[nH]nnc2c1 — remaining binding (cell-free assay, competition with immobilised ligand; 1 µM): 100%
COc1cc(Cl)c(C(=O)N[C@@H](CN[C@H]2CC[C@@H](N)CC2)Cc2ccc(C#N)cc2)cc1-c1ccc(CN[C@H](C)c2ccc(C)cc2)o1 — remaining activity (enzyme activity, inhibitor; 1 µM): 100%
O=C(NS(=O)(=O)c1ccc(NCC2CCOCC2)c([N+](=O)[O-])c1)c1ccc(N2CCN(Cc3ccc(C(F)(F)F)cc3-c3ccc(Cl)cc3)CC2)cc1Oc1cnc2[nH]ccc2c1 — remaining binding (cell-free assay, competition with immobilised ligand; 1 µM): 94%
Nc1ncnc2occ(-c3ccc(NC(=O)Nc4cc(C(F)(F)F)ccc4F)cc3)c12 — remaining activity (enzyme activity, inhibitor; 20 µM): 33%
O=C(Nc1cccnn1)N1CCC(=Cc2cccc(Oc3ccc(C(F)(F)F)cn3)c2)CC1 — remaining binding (cell-free assay, competition with immobilised ligand; 1 µM): 100%
CNC(=O)c1cc(Oc2ccc(NC(=O)Nc3ccc(Cl)c(C(F)(F)F)c3)cc2)ccn1 — inhibition (enzyme activity, inhibitor; 10 µM): 0%
CC(C)(C)c1nc2c(s1)c1nc(N)ncc1c1ccc(NS(=O)(=O)c3c(F)cccc3F)c(F)c12 — remaining activity (enzyme activity, inhibitor, radiometric; 1 µM): 100%
COc1cccc2c(NCc3ccccc3)nc(-n3c(N)nc4ccccc43)nc12 — inhibition (target engagement in cells, inhibitor, chemoproteomics; 20 mM): -1.3%
Cc1c(NC(=O)c2cc(C(N)=O)nc3cc(F)ccc23)c(C(F)(F)F)nn1Cc1ccc(C#N)cc1 — remaining binding (cell-free assay, competition with immobilised ligand; 1 µM): 100%
O=c1cc(-c2cccc3c2Sc2ccccc2S3)oc(N2CCOCC2)c1 — remaining activity (enzyme activity, inhibitor; 0.5 µM): 103%
Cc1c(C(=O)O)cc(-c2ccc(C3CCNCC3)cc2)c2ccc(-c3ccc(C(F)(F)F)cc3)cc12 — remaining binding (cell-free assay, competition with immobilised ligand; 1 µM): 100%
O=C1c2ccccc2-c2n[nH]c3cccc1c23 — activity vs control (enzyme activity, inhibitor; 0.5 µM): 97.2%
COc1cc2ncnc(Nc3ccc(Oc4ccccc4)c(C)c3C)c2cc1OC — inhibition (enzyme activity, inhibitor; 1 µM): 2%
Cc1ccc(Nc2nccc(N(C)c3ccc4c(C)n(C)nc4c3)n2)cc1S(N)(=O)=O — inhibition (enzyme activity, inhibitor; 10 µM): 11%
O=c1c2ccccc2[nH]c(=S)n1CCN1CCC(=C(c2ccc(F)cc2)c2ccc(F)cc2)CC1 — remaining activity (enzyme activity, inhibitor; 0.5 µM): 106%
CCN(CC)CCNC(=O)c1c(C)[nH]c(/C=C2\C(=O)Nc3ccc(F)cc32)c1C — inhibition (enzyme activity, inhibitor; 10 µM): 17%
Cc1noc([C@H]2C[C@@H](c3ccc(C(F)(F)F)cc3)CN(C(=O)N3CCS(=O)(=O)C3)C2)n1 — remaining binding (cell-free assay, competition with immobilised ligand; 1 µM): 100%
CC/C(=N\NC(=O)C(C)Nc1ccccc1)c1ccc(O)c(C)c1O (centres unmarked) — inhibition (enzyme activity, inhibitor; 0.1 µM): 7.1%
CC(C)(O)[C@H]1CC[C@H](Nc2ccc3ncc(-c4cccc(C(F)(F)F)c4)n3n2)CC1 — remaining activity (enzyme activity, inhibitor; 1 µM): 98.9%
CN1CCN(c2cnc3c(C4CCN(C(=O)c5ccc(OC(F)(F)F)cc5N)CC4)ncnc3c2)CC1 — remaining binding (cell-free assay, competition with immobilised ligand; 1 µM): 100%
Cc1ccc(NC(=O)c2ccc(C)c(C(F)(F)F)c2)cc1C#Cc1nn(C2CCC(O)CC2)c2ncnc(N)c12 (centres unmarked) — remaining signal (cell-free assay; 10 µM): 87%
CCOC(=O)c1cc2cc(-c3cc(C(=O)NCc4ccc(C(=O)O)cc4)nn3C)ccc2[nH]1 — remaining binding (cell-free assay, competition with immobilised ligand; 0.1 µM): 88%
O=C(Nc1cnn(-c2csc(C(=O)NC3COC3)c2)c1)Nc1ccccc1Cl — remaining activity (enzyme activity, inhibitor; 5 µM): 97.1%
